Assay results reported in ChEMBL document CHEMBL1131463, “Identification and initial structure-activity relationships of (R)-5-(2-azetidinylmethoxy)-2-chloropyridine (ABT-594), a potent, orally active, non-opiate analgesic agent acting via neuronal nicotinic acetylcholine receptors” (J Med Chem, 1998).
Active and inactive are the calls of the source.

Columns and labels:
Mus musculus [1] = species: Mus musculus; assay: Compound was evaluated for the analgesic activity by mouse hotplate assay at the doses of 0.62 and 6.2; No significant effect observed at the doses tested; assay type: functional, organism-based
[2] = target: T1, Neuronal acetylcholine receptor subunit alpha-7 (Homo sapiens, UniProt P36544); assay: Compound was evaluated for its ability to displace [125I]alpha-bungarotoxin (alpha-BgT) from K28 cells expressing human Nicotinic acetylcholine receptor alpha7; assay type: cell-based
How it was run: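 Displacement of [125I]-α-bungarotoxin from K28 cells expressing human α7 homomers. Ki values are means ± SEM, n ≥ 3.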

[3] = target: T2, Neuronal acetylcholine receptor subunit alpha-3 (Homo sapiens, UniProt P32297); assay: Intrinsic activity against human sympathetic ganglionic type nAChRs in IMR-32 cells containing alpha-3 subtype; assay type: functional, cell-based
How it was run: (§1)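 86Rb+ efflux measured in the human neuroblastoma line IMR-32 (ganglionic-like, α3-containing nAChRs). Intrinsic activity is the maximum response as percent of the response to 100 μM (S)-nicotine. Values are means ± SEM, n ≥ 3.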

[4] = target: Acetylcholine receptor subunit alpha (Torpedo californica, UniProt P02710); assay: Compound was evaluated for its ability to displace [125 I]alpha-bungarotoxin (alpha-BgT) from torpedo alpha1-beta1-[…] electroplax
How it was run: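 Displacement of [125I]-α-bungarotoxin from Torpedo electroplax membranes (α1β1γδ). Ki values are means ± SEM, n ≥ 3.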

[5] = target: T1, Neuronal acetylcholine receptor subunit alpha-7; assay: Compound was evaluated for functional activation from channel currents at human Nicotinic acetylcholine receptor alpha-7 expressed in oocytes.; assay type: cell-based, Oocyte
[6] = target: T2, Neuronal acetylcholine receptor subunit alpha-3; assay: Functional activation of human sympathetic ganglionic type nAChRs in IMR-32 cells containing alpha-3 subtype; assay type: cell-based; how it was run: as §1
Mus musculus [7] = species: Mus musculus; assay: Compound was evaluated for the analgesic activity by mouse hotplate assay at the dose 0.1; No significant effect observed at the doses tested; assay type: functional, organism-based
[8] = target: Neuronal acetylcholine receptor; assay: Compound was evaluated for its ability to displace [3H]-cytisine binding from high-affinity Nicotinic acetylcholine receptor in rat brain (principally the alpha4-beta2 nAChR subtype); assay type: tissue-based
How it was run: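 Displacement of [3H]cytisine from rat whole-brain membranes, principally α4β2 sites.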

K177 cell line = assay: Compound was evaluated for functional activation to [86Rb+] efflux from human K177 cells expressing recombinant alpha4-beta2 receptors.; assay type: cell-based
How it was run: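 86Rb+ efflux measured from K177 cells expressing recombinant human α4β2 receptors. Intrinsic activity is given as percent of the maximal response to 100 μM (S)-nicotine. Values are means ± SEM, n ≥ 3.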

[9] = target: Neuronal acetylcholine receptor; alpha4/beta2 (Homo sapiens, UniProt P17787+P43681); assay: Compound was evaluated for its ability to displace [3H]cytisine from K177 cells expressing human Nicotinic acetylcholine receptor alpha4-beta2; assay type: cell-based
How it was run: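 Displacement of [3H]cytisine from K177 cells expressing human α4β2 nAChRs. Ki values are means ± SEM, n ≥ 3.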

Mus musculus [10] = assay: Minimum intraperitoneal effective dose for abdominal constriction in mouse; assay type: functional, Abdomen
How it was run: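 Mice, 10 per dose group, received compound ip in 0.9% saline, 10 mL/kg, 30 min before ip phenyl-p-quinone (68 μmol/kg in 5% EtOH). Writhing was scored over a 10-min window starting 5 min after the irritant. The read-out was the reduction in the number of responders versus the saline group.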

Canis familiaris [11] = assay: Compound was evaluated for increase in diastolic blood pressure (BP) in dog at 10 nM/Kg when administered intravenously; assay type: functional, Canis lupus familiaris, Artery
How it was run: (§2)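 Male beagle dogs under pentobarbital anesthesia (35 mg/kg iv, then 5 mg/kg/h iv infusion), ventilated with room air. Blood pressure was recorded by a micromanometer catheter passed via the carotid artery into the left ventricle.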

Mus musculus [12] = species: Mus musculus; assay: Compound was evaluated for the analgesic activity by mouse hotplate assay at the doses of 0.062 and 0.62; assay type: functional
Mus musculus [13] = species: Mus musculus; assay: Minimum peroral effective dose for analgesic activity was determined by mouse hot plate assay; assay type: functional
How it was run: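 Mouse hot plate at 55 °C with 8 mice per dose. Drug in 0.9% saline was given po, 10 mL/kg, 30 min before testing, over a range of 0.19–6.2 μmol/kg. MED is the lowest dose that increases latency to the tenth jump versus saline, with a 180 s cutoff.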

Canis familiaris [14] = assay: Compound was evaluated for increase in heart rate (HR) in dog at 10 nM/Kg when administered intravenously; assay type: functional, Canis lupus familiaris; how it was run: as §2
[15] = Compound was evaluated for functional activation to [86Rb+] efflux From human medulloblastoma cell line TE671 expressing recombinant alpha-1-beta-1-gamma delta receptors.; conditions: TE-671
How it was run: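 86Rb+ efflux measured from the human medulloblastoma line TE671. Intrinsic activity is given as percent of the maximal response to 1 mM (S)-nicotine. Values are means ± SEM, n ≥ 3.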

Sequence of Acetylcholine receptor subunit alpha (P02710 whole entry): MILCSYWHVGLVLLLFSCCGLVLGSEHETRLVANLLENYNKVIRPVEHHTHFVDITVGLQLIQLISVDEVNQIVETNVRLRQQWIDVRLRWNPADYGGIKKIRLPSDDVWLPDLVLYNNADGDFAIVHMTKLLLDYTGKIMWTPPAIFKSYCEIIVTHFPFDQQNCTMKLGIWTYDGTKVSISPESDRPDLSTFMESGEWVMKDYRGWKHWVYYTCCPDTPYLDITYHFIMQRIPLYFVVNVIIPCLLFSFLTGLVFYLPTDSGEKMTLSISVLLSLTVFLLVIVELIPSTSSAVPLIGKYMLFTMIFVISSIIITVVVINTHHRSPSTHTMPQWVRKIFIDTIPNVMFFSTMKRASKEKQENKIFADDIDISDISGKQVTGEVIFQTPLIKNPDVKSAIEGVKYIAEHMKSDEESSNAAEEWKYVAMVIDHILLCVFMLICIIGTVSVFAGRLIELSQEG
T1 sequence (P36544 whole entry): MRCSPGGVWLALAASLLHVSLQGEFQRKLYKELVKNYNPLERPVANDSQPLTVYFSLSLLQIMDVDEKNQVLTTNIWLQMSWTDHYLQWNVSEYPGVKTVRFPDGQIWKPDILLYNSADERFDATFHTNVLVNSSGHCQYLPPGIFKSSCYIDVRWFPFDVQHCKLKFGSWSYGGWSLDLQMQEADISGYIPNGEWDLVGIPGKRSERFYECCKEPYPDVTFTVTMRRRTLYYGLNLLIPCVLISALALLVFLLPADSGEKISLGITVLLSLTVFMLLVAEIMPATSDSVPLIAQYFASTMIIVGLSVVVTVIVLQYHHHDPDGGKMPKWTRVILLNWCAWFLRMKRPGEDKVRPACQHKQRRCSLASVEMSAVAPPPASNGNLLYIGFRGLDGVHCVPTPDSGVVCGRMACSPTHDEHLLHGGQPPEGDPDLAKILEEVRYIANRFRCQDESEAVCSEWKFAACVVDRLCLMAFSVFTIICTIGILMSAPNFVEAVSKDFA
T2 sequence (P32297 whole entry): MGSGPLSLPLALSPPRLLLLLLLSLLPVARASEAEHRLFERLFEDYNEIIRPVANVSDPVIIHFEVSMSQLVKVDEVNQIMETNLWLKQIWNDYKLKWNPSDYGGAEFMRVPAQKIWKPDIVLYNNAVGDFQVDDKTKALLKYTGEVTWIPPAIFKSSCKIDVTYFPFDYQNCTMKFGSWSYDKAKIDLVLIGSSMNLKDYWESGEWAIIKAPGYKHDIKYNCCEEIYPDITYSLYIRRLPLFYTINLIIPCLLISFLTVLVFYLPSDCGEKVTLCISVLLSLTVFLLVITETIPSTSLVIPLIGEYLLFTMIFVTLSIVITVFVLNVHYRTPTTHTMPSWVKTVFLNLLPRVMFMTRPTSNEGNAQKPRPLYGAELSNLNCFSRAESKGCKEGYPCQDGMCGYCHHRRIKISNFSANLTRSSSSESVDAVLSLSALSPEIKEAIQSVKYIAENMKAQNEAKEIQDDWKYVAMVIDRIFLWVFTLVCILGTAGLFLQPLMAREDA
Sequence of Neuronal acetylcholine receptor; alpha4/beta2 (P17787 whole entry): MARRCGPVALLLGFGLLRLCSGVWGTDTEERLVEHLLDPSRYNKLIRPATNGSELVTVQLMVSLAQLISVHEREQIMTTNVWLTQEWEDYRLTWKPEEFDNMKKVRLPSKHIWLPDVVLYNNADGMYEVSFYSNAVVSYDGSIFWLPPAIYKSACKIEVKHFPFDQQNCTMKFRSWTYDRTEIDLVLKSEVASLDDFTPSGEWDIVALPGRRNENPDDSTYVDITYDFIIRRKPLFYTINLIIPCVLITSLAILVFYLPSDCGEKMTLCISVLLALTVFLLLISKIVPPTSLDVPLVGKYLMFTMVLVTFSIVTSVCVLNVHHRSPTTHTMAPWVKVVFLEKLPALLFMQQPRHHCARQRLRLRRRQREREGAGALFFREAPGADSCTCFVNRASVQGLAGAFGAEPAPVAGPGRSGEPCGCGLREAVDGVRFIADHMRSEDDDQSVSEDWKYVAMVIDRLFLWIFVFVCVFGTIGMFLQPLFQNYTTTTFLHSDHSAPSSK
Sequence of Neuronal acetylcholine receptor; alpha4/beta2 (P43681 whole entry): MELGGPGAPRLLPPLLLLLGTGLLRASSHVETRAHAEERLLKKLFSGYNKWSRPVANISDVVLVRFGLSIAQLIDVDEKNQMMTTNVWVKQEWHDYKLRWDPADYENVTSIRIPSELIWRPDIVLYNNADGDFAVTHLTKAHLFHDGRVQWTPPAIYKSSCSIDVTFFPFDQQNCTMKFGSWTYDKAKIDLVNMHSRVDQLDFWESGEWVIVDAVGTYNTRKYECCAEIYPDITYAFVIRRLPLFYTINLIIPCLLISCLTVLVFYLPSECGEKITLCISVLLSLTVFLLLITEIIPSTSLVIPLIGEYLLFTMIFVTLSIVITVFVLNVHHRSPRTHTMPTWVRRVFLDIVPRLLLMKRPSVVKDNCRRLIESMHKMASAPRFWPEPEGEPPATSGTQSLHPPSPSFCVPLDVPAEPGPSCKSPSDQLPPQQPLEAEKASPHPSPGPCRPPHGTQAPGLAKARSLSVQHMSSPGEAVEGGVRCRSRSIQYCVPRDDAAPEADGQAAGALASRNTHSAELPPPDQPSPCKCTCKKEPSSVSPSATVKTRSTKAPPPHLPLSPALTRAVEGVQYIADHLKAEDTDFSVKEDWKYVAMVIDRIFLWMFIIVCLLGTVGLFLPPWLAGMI

SMILES | MED (Mus musculus [1]) | IA [3] [%] | Ki [4] [nM] | EC50 [6] [nM] | Ki [8] [nM] | further results
c1cncc(OC[C@H]2CCN2)c1 | inactive | 116 | 384 | 1100 |  | Ki [2]: 1270 nM; EC50 [5]: 36000 nM
Clc1ccc(C2CC3CCC2N3)cn1 (racemic) |  | 156 |  |  |  | MED (Mus musculus [7]): inactive
CN1CC[C@H]1COc1ccc(Cl)nc1 | inactive | 43 |  | 28900 | 1.6 | 
Clc1ccc(OC[C@@H]2CCCN2)cn1 | inactive | 104 |  | 1190 | 0.45 | 
c1cncc(OC[C@@H]2CCN2)c1 | inactive | 113 | 314 | 700 |  | EC50 (K177 cell line; Homo sapiens, K177): 700 nM; Ki [9]: 0.04 nM
Clc1ccc(OC[C@H]2CCCN2)cn1 | inactive | 110 |  | 500 | 0.09 | 
Clc1ccc(OCC2CCN2)cn1 (single isomer, unassigned) [TEBANICLINE] |  | 116 | 10000 | 200 | 0.04 | MED (Mus musculus [10]): 0.19 µM/kg; EC50 (K177 cell line; k177): 270 nM; BP (Canis familiaris [11]): 23.2 mmHg; Ki [2]: 2060 nM; MED (Mus musculus [12]): 0.62 µM/kg; Ki [9]: 0.055 nM; EC50 [5]: 56000 nM; MED (Mus musculus [13]): 6.2 µM/kg; HR (Canis familiaris [14]): 7.8 beats min-1; EC50 [15]: 36000 nM
